Data taken from the array DNA melting data of Ke et al. (doi:10.1101/2024.01.08.574731).

Legend:
[1] = melting temperature; fluorescence melt of hairpins on a sequencing array, two-state fit, raised by 9.35 °C to match UV melts; conditions: sodium 0.088 M
Procedure, shortened: (§1)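 To match UV melts, fitted temperatures were raised by 9.35 °C. These fits were bootstrapped two-state models that gave melting temperature and folding enthalpy, combined by inverse variance over four replicates. The input was normalised Cy3 fluorescence of library hairpins with annealed Cy3 and quencher oligos on a sequenced MiSeq flow cell, imaged in 50 mM Na-HEPES pH 8.0, 25 mM NaCl in 2.5 °C steps up to 60 °C.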

[2] = folding enthalpy; higher = less favourable; fluorescence melt of hairpins on a sequencing array, two-state fit; conditions: sodium 0.088 M
Procedure, shortened: as §1

Which results are given for GGCGCTTCGAAAGAAGCC (((..(((....))))))?
Tm [1]: 47.8 °C; folding enthalpy [2]: -9.84 kcal/mol

Which Tm [1] does the source give for GGCGGAGCGAAAGCTGCC (((..(((....)))))) here?
The Tm was 52.3 °C.

And the folding enthalpy [2]?
The folding enthalpy was -17 kcal/mol.

Which Tm [1] does the source give for GGCGGCGAAAGCCACGCC ((((((....)))..))) here?
The Tm was 63.6 °C.

What about the folding enthalpy [2] of the same sequence?
Its folding enthalpy is -17.1 kcal/mol.

Which Tm [1] does the source give for GGCGGCGAAAGCCCTGCC ((((((....)))..))) here?
Its Tm is 53.6 °C.

What about the folding enthalpy [2] of the same sequence?
The folding enthalpy was -20.1 kcal/mol.

Which Tm [1] does the source give for GGCGGCGAAAGCCGTGCC ((((((....)))..))) here?
The Tm was 57.7 °C.

And the folding enthalpy [2]?
Its folding enthalpy is -10.1 kcal/mol.

For GGCGGCGGAAACGCCACC ((.((((....)))).)), which Tm [1] is on record?
The Tm was 63.7 °C.

What about the folding enthalpy [2] of the same sequence?
The folding enthalpy was -27.5 kcal/mol.

Which Tm [1] does the source give for GGCGGGACGAAAGTCGCC (((..(((....)))))) here?
The Tm was 59.5 °C.

And the folding enthalpy [2]?
The folding enthalpy was -28.6 kcal/mol.

What does the source list for GGCGGGGGAAACTCCGCC (((((.(....).)))))?
Tm [1]: 67.7 °C; folding enthalpy [2]: -38 kcal/mol

With GGCGGTGGAAACACTGCC (((.(((....))).))) as the sequence, how does the Tm [1] read?
The Tm was 61.6 °C.

What about the folding enthalpy [2] of the same sequence?
The folding enthalpy was -47.3 kcal/mol.

What does the source list for GGCGGTGGAAACGTCGCC ((((..(....)..))))?
Tm [1]: 53.9 °C; folding enthalpy [2]: -33.8 kcal/mol

With GGCGTAACGAAAGTTGCC (((..(((....)))))) as the sequence, how does the Tm [1] read?
The Tm was 48.9 °C.

And the folding enthalpy [2]?
Its folding enthalpy is -25.3 kcal/mol.

For GGCGTACGAAAGTAGGCC (((.(((....))).))), which Tm [1] is on record?
The Tm was 64.1 °C.

What about the folding enthalpy [2] of the same sequence?
The folding enthalpy was -36.6 kcal/mol.

Which results are given for GGCGTAGCGAAAGCTGCC (((..(((....))))))?
Tm [1]: 55.3 °C; folding enthalpy [2]: -21.9 kcal/mol

What does the source list for GGCGTAGGAAACTACACC ((.((((....)))).))?
Tm [1]: 44.4 °C; folding enthalpy [2]: -29.1 kcal/mol

For GGCGTAGGAAACTACGTC (.(((((....))))).), which Tm [1] is on record?
The Tm was 52.4 °C.

And the folding enthalpy [2]?
The folding enthalpy was -34.7 kcal/mol.

What does the source list for GGCGTAGGAAACTGCGCC ((((.((....)).))))?
Tm [1]: 62.3 °C; folding enthalpy [2]: -48.8 kcal/mol

With GGCGTCCGAAAGGAAGCC (((.(((....))).))) as the sequence, how does the Tm [1] read?
Its Tm is 67 °C.

What about the folding enthalpy [2] of the same sequence?
Its folding enthalpy is -34.7 kcal/mol.

Which results are given for GGCGTCCGAAAGGAGCC (((.(((....))))))?
Tm [1]: 59.5 °C; folding enthalpy [2]: -25.9 kcal/mol

What does the source list for GGCGTCGAAAGACAGCC ((((((....))).)))?
Tm [1]: 63.7 °C; folding enthalpy [2]: -34.3 kcal/mol

For GGCGTCGAAAGACCGGCC ((((((....)))..))), which Tm [1] is on record?
The Tm was 51 °C.

And the folding enthalpy [2]?
The folding enthalpy was -19.4 kcal/mol.

What does the source list for GGCGTCGAAAGACGCGCC ((((((....)))..)))?
Tm [1]: 62.7 °C; folding enthalpy [2]: -6.87 kcal/mol

With GGCGTCGAAAGACTAGCC ((((((....)))..))) as the sequence, how does the Tm [1] read?
The Tm was 54.5 °C.

And the folding enthalpy [2]?
The folding enthalpy was -34 kcal/mol.

Which results are given for GGCGTCTCGAAAGAGGCC (((..(((....))))))?
Tm [1]: 53 °C; folding enthalpy [2]: -33.3 kcal/mol

Which results are given for GGCGTGGGAAACCGTGCC (((..((....))..)))?
Tm [1]: 49.1 °C; folding enthalpy [2]: -32.1 kcal/mol

For GGCGTTGGAAACAGTGCC (((..((....))..))), which Tm [1] is on record?
Its Tm is 42.6 °C.

What about the folding enthalpy [2] of the same sequence?
The folding enthalpy was -28.2 kcal/mol.

Which Tm [1] does the source give for GGCGTTGGAAACGACGTC (.(((.(....).))).) here?
Its Tm is 58.1 °C.

And the folding enthalpy [2]?
Its folding enthalpy is -29.8 kcal/mol.

With GGCGTTGGAAACGATGCC (((.(.(....).).))) as the sequence, how does the Tm [1] read?
Its Tm is 48 °C.

And the folding enthalpy [2]?
The folding enthalpy was -24.9 kcal/mol.

What does the source list for GGCTAAGGAAACTCAGCC ((((.((....)).))))?
Tm [1]: 38.1 °C; folding enthalpy [2]: -27.3 kcal/mol

For GGCTACGAAAGTAAGCC ((((((....))).))), which Tm [1] is on record?
The Tm was 58.4 °C.

And the folding enthalpy [2]?
The folding enthalpy was -36.3 kcal/mol.

For GGCTACGAAAGTAATGCC ((((((....)))..))), which Tm [1] is on record?
The Tm was 46.9 °C.

And the folding enthalpy [2]?
The folding enthalpy was -22.6 kcal/mol.

What does the source list for GGCTACGAAAGTACTGCC ((((((....)))..)))?
Tm [1]: 39.6 °C; folding enthalpy [2]: -22.7 kcal/mol

What does the source list for GGCTACGAAAGTAGGCC ((((((....))).)))?
Tm [1]: 57.6 °C; folding enthalpy [2]: -17.3 kcal/mol

Which results are given for GGCTACGAAAGTAGTGCC ((((((....)))..)))?
Tm [1]: 46.7 °C; folding enthalpy [2]: -16.6 kcal/mol

With GGCTACGGAAACGTAGTC (.(((((....))))).) as the sequence, how does the Tm [1] read?
Its Tm is 53.6 °C.

What about the folding enthalpy [2] of the same sequence?
Its folding enthalpy is -28.9 kcal/mol.

For GGCTACTCGAAAGAGGCC (((..(((....)))))), which Tm [1] is on record?
Its Tm is 45.7 °C.

What about the folding enthalpy [2] of the same sequence?
Its folding enthalpy is -30 kcal/mol.

Which results are given for GGCTAGCGAAAGCTCGCC (((.(((....))).)))?
Tm [1]: 58.8 °C; folding enthalpy [2]: -36.3 kcal/mol

For GGCTAGGGAAACCTAACC ((.((((....)))).)), which Tm [1] is on record?
Its Tm is 35.2 °C.

What about the folding enthalpy [2] of the same sequence?
The folding enthalpy was -30.3 kcal/mol.

Which results are given for GGCTAGGGAAACCTAGTC (.(((((....))))).)?
Tm [1]: 48.8 °C; folding enthalpy [2]: -41.7 kcal/mol

Which results are given for GGCTATCGAAAGATGGCC (((.(((....))).)))?
Tm [1]: 59.8 °C; folding enthalpy [2]: -52.3 kcal/mol

For GGCTATGGAAACATAACC ((.((((....)))).)), which Tm [1] is on record?
Its Tm is 34.4 °C.

What about the folding enthalpy [2] of the same sequence?
Its folding enthalpy is -25.7 kcal/mol.

What does the source list for GGCTATGGAAACATAGTC (.(((((....))))).)?
Tm [1]: 46.5 °C; folding enthalpy [2]: -34.7 kcal/mol

What does the source list for GGCTCACCGAAAGGTGCC (((..(((....))))))?
Tm [1]: 39.6 °C; folding enthalpy [2]: -10.9 kcal/mol

What does the source list for GGCTCACGAAAGTGCGCC (((.(((....))).)))?
Tm [1]: 58.4 °C; folding enthalpy [2]: -50.9 kcal/mol

With GGCTCAGGAAACTGAACC ((.((((....)))).)) as the sequence, how does the Tm [1] read?
Its Tm is 41.8 °C.

What about the folding enthalpy [2] of the same sequence?
The folding enthalpy was -32.3 kcal/mol.

With GGCTCAGGAAACTGAGTC (.(((((....))))).) as the sequence, how does the Tm [1] read?
The Tm was 52.6 °C.

And the folding enthalpy [2]?
The folding enthalpy was -40.2 kcal/mol.
